Measured values as given in ChEMBL document CHEMBL4007505 (J Med Chem, 2017).
The source made the active and inactive calls. The rule behind the calls is not given here.

What was measured:
[1] = target: T1, Sodium-dependent serotonin transporter (Homo sapiens, UniProt P31645); experiment: Enhancing of [3H]mazindol binding to recombinant human SERT expressed in HEK293 cell membranes preincubated for 10 mins followed by radioligand addition measured after 90 mins by micro beta scintillation counting analysis
Target sequence in this assay (P31645 whole entry): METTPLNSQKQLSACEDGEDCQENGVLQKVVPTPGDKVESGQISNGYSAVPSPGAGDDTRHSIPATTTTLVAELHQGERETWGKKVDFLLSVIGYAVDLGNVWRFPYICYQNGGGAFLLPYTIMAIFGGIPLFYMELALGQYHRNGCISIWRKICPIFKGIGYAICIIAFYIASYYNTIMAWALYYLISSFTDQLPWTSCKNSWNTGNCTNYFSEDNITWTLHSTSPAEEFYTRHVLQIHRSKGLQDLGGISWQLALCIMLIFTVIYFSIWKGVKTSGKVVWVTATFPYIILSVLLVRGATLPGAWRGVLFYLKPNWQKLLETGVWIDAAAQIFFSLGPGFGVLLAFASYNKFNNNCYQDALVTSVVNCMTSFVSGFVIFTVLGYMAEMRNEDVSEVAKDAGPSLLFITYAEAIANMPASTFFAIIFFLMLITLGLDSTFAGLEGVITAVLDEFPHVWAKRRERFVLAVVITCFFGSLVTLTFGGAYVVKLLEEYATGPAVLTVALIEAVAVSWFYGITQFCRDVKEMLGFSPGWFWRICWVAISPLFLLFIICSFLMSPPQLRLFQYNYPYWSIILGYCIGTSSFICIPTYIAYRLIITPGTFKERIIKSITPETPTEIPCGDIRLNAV

[2] = target: Sodium-dependent dopamine transporter (Mus musculus) (UniProt Q61327); experiment: (§1) Enhancing of [125I]RTI-55 binding to mouse DAT expressed in HEK293 cells preincubated for 10 mins followed by radioligand addition measured after 90 mins by micro beta scintillation counting analysis; format: cell-based
Procedure, shortened: (§2)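 Membranes preincubated 10 min at room temperature with compound in Krebs-HEPES buffer pH 7.4, then [125I]23 at fixed 45-50 pM for 90 min in the dark, filtered. […] EC50 and % control binding; mean ± SEM.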

[3] = target: T2, Sodium-dependent dopamine transporter (Mus musculus, UniProt Q61327); experiment: as §1; format: cell-based; procedure, shortened: as §2
[4] = target: T2, Sodium-dependent dopamine transporter; experiment: Inhibition of mouse DAT expressed in HEK293 cells assessed as reduction in [3H]-DA uptake; format: cell-based
[5] = target: T3, Sodium-dependent dopamine transporter (Homo sapiens, UniProt Q01959); experiment: Enhancing of [3H]WIN35,428 binding to recombinant human DAT expressed in HEK293 cell membranes at 10 uM pre-incubated for 10 mins before radioligand addition and measured 90 mins after radioligand addition by micro beta scintillation counting analysis relative to control
[6] = target: T4, Sodium-dependent noradrenaline transporter (Homo sapiens, UniProt P23975); experiment: Enhancing of [3H]mazindol binding to recombinant human NET expressed in HEK293 cell membranes preincubated for 10 mins followed by radioligand addition measured after 90 mins by micro beta scintillation counting analysis
[7] = target: T3, Sodium-dependent dopamine transporter; experiment: Enhancing of [125I]RTI-55 binding to recombinant human DAT expressed in HEK293 cell membranes preincubated for 10 mins followed by radioligand addition measured after 90 mins by micro beta scintillation counting analysis; parameters: concentration or dose not given beside the values; settings: for EC50: read-out: EC50
Procedure, shortened: (§3)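 Membranes of HEK-293 cells stably expressing hDAT, hNET or hSERT. […] Compound preincubated 10 min at room temperature, then [125I]23 (40-80 pM final) or [3H]26 (1-3 nM for DAT and NET, 10-13 nM for SERT) added. Incubated 90 min at room temperature in the dark, then filtered. EC50 or Ki; mean ± SEM.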

Adenosine receptor A3 [8] = target: T5, Adenosine receptor A3 (Homo sapiens, UniProt P0DMS8); experiment: Displacement of [125I]N6-(4-amino-3-iodobenzyl)adenosine-5'-N-methyluronamide from human A3AR expressed in HEK293T cells pre-incubated for 10 mins before radioligand addition and measured 90 mins after radioligand addition by micro beta scintillation counting analysis relative to control; format: cell-based, HEK-293T
T5 sequence (P0DMS8 whole entry): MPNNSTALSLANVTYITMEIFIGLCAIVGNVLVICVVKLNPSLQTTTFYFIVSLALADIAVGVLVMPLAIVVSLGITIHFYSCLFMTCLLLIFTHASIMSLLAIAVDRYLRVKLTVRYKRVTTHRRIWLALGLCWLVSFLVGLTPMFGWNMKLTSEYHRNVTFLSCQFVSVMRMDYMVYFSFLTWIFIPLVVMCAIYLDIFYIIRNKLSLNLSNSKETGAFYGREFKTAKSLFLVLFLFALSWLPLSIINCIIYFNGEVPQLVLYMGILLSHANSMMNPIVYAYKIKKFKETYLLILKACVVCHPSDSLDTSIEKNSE

[9] = target: T4, Sodium-dependent noradrenaline transporter; experiment: Inhibition of recombinant human NET expressed in HEK293 […] assessed as reduction in [3H]-norepinephrine uptake incubated for 22 mins by micro beta scintillation counting analysis
[10] = target: T3, Sodium-dependent dopamine transporter; experiment: Inhibition of recombinant human DAT expressed in HEK293 cell […] as reduction in [3H]-DA uptake incubated for 22 mins by micro beta scintillation counting analysis
[11] = target: T1, Sodium-dependent serotonin transporter; experiment: Enhancing of [125I]RTI-55 binding to recombinant human SERT expressed in HEK293 cell membranes preincubated for 10 mins followed by radioligand addition measured after 90 mins by micro beta scintillation counting analysis; settings: for EC50: read-out: EC50
[12] = target: T3, Sodium-dependent dopamine transporter; experiment: Inhibition of [3H]WIN35,428 binding to recombinant human DAT expressed in HEK293 cell membranes at 10 uM pre-incubated for 10 mins before radioligand addition and measured 90 mins after radioligand addition by micro beta scintillation counting analysis relative to control
[13] = target: T6, Adenosine receptor A3 (Mus musculus) (UniProt Q61618); experiment: Displacement of [125I]N6-(4-amino-3-iodobenzyl)adenosine-5'-N-methyluronamide from mouse A3AR expressed in HEK293T cells at 10 uM pre-incubated for 10 mins before radioligand addition and measured 90 mins after radioligand addition by micro beta scintillation counting analysis relative to control; format: cell-based
T6 sequence (whole entry): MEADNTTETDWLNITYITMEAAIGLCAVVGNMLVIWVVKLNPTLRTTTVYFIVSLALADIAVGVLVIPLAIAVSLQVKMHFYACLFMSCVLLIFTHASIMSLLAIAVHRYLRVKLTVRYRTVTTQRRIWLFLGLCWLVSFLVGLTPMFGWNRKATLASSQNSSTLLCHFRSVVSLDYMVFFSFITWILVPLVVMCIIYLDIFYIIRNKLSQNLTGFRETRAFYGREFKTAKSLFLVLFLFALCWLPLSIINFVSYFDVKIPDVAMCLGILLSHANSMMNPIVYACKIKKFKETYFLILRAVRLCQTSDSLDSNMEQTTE

[14] = target: T3, Sodium-dependent dopamine transporter; experiment: Enhancing of [3H]mazindol binding to recombinant human DAT expressed in HEK293 cell membranes preincubated for 10 mins followed by radioligand addition measured after 90 mins by micro beta scintillation counting analysis; parameters: concentration or dose not given beside the values; settings: for EC50: read-out: EC50; procedure, shortened: as §3
[15] = target: T4, Sodium-dependent noradrenaline transporter; experiment: Enhancing of [125I]RTI-55 binding to recombinant human NET expressed in HEK293 cell membranes preincubated for 10 mins followed by radioligand addition measured after 90 mins by micro beta scintillation counting analysis; parameters: concentration or dose not given beside the values; settings: for EC50: read-out: EC50
[16] = target: T3, Sodium-dependent dopamine transporter; experiment: Enhancing of [3H]WIN35,428 binding to recombinant human DAT expressed in HEK293 cell membranes pre-incubated for 10 mins before radioligand addition and measured 90 mins after radioligand addition by micro beta scintillation counting analysis relative to control
Adenosine receptor A3 [17] = target: T7, Adenosine receptor A3 (Mus musculus, UniProt Q61618); experiment: Displacement of [125I]N6-(4-amino-3-iodobenzyl)adenosine-5'-N-methyluronamide from mouse A3AR expressed in HEK293T cells pre-incubated for 10 mins before radioligand addition and measured 90 mins after radioligand addition by micro beta scintillation counting analysis relative to control; format: cell-based
T7 sequence (Q61618 whole entry): T6 sequence (whole entry)

T4 sequence (P23975 whole entry): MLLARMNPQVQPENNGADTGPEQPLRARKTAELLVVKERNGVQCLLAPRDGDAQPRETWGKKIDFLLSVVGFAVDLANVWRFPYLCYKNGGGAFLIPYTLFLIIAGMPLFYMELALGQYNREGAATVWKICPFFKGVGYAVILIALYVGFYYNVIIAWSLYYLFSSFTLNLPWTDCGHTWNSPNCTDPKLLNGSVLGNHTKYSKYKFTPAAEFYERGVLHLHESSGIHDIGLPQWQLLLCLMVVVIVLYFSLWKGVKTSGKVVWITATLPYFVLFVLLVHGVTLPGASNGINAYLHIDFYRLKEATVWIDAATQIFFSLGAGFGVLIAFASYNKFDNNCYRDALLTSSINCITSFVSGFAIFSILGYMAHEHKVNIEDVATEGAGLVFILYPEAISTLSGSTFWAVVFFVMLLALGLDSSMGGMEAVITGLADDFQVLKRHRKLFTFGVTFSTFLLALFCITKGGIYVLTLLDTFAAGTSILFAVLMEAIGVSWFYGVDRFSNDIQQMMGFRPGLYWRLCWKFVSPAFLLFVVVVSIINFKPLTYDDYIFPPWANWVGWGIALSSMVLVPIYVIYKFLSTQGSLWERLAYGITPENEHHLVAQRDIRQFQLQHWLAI
T3 sequence (Q01959 whole entry): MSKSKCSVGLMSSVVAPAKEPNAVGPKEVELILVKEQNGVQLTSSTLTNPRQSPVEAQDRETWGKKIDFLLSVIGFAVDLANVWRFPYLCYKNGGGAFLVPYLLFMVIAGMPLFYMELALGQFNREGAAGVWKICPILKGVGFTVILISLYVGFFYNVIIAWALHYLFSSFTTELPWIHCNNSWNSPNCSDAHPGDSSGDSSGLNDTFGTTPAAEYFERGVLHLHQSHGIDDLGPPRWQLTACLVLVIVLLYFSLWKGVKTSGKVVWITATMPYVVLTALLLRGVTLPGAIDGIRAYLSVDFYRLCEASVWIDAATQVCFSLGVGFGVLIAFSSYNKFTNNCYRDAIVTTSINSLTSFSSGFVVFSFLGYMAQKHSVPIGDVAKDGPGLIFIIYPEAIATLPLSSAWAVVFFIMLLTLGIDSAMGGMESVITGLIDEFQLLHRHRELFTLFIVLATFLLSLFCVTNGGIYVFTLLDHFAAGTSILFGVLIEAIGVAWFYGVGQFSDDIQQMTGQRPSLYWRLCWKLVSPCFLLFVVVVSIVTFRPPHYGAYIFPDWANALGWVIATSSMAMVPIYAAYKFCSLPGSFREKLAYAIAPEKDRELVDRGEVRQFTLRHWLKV
T2 sequence (Q61327 whole entry): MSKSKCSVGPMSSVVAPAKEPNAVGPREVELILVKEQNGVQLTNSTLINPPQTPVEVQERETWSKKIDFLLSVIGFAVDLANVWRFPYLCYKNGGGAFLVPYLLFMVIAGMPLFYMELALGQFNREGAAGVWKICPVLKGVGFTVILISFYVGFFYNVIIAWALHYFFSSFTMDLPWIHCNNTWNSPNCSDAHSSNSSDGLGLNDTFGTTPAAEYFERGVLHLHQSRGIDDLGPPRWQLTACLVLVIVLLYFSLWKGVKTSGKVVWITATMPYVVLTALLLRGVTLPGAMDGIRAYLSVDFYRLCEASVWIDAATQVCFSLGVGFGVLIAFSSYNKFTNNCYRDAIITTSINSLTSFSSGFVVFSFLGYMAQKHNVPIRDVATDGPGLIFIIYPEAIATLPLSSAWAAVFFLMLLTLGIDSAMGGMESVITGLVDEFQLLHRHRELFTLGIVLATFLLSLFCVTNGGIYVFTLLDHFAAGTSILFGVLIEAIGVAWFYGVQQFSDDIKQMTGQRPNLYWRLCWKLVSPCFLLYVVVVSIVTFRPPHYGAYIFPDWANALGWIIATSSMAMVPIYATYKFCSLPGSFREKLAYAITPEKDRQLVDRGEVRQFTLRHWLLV
Chain of Sodium-dependent dopamine transporter (Mus musculus) (Q61327 whole entry): as above

CCOC(=O)[C@@]12C[C@@H]1[C@@H](n1cnc3c(NC)nc(C#Cc4ccc(Cl)s4)nc31)[C@H](O)[C@@H]2O
EC50 [1]: > 10000 nM | Emax [2]: 1560% | EC50 [3]: 1070 nM | IC50 [4]: 1170 nM | Activity [5]: 539% | Activity [6]: inactive | Activity [7]: 434% | EC50 [7]: 34 nM | Ki (Adenosine receptor A3 [8]): 14.5 nM | IC50 [9]: 3980 nM | IC50 [10]: 107 nM | Activity [11]: inactive | EC50 [11]: > 10000 nM | inhibition [12]: inactive | inhibition [13]: 45% | Activity [14]: 455% | EC50 [14]: 267 nM | Activity [15]: 365% | EC50 [15]: 490 nM

CNc1nc(C#Cc2ccc(Cl)s2)nc2c1ncn2[C@H]1[C@H](O)[C@H](O)[C@]2(C(=O)OCCCc3ccccc3)C[C@H]12
Activity [5]: inactive | inhibition [13]: 9%

CNc1nc(C#Cc2ccc(Cl)s2)nc2c1ncn2[C@H]1[C@H](O)[C@H](O)[C@]2(C(=O)OCCC(C)C)C[C@H]12
Activity [5]: 196% | Ki (Adenosine receptor A3 [8]): 24.4 nM | inhibition [12]: inactive | inhibition [13]: 32%

CNc1nc(C#Cc2ccc(Cl)s2)nc2c1ncn2[C@H]1[C@H](O)[C@H](O)[C@]2(C(=O)O)C[C@H]12
EC50 [16]: > 1000 nM | Activity [5]: 50% | inhibition [12]: inactive | inhibition [13]: 0%

CNc1nc(C#Cc2ccc(Cl)s2)nc2c1ncn2[C@H]1[C@H](O)[C@H](O)[C@]2(C(=O)OCCC3CCCCC3)C[C@H]12
Activity [5]: inactive | Ki (Adenosine receptor A3 [8]): 770 nM | inhibition [13]: 5%

CCCCOC(=O)[C@@]12C[C@@H]1[C@@H](n1cnc3c(NC)nc(C#Cc4ccc(Cl)s4)nc31)[C@H](O)[C@@H]2O
EC50 [16]: 1200 nM | Activity [5]: 285% | Ki (Adenosine receptor A3 [8]): 17.5 nM | inhibition [12]: inactive | inhibition [13]: 54%

CCOC(=O)[C@@]12C[C@@H]1[C@@H](n1cnc3c(NC)nc(C#Cc4ccc(Br)s4)nc31)[C@H](O)[C@@H]2O
EC50 [16]: 400 nM | Activity [5]: 430% | Ki (Adenosine receptor A3 [8]): 6.42 nM | inhibition [12]: inactive | Ki (Adenosine receptor A3 [17]): 1800 nM

CCNc1cc(C#Cc2ccc(Cl)s2)nc2c1ncn2[C@H]1[C@H](O)[C@H](O)[C@]2(C(=O)NC)C[C@H]12
Activity [5]: inactive

CCCOC(=O)[C@@]12C[C@@H]1[C@@H](n1cnc3c(NC)nc(C#Cc4ccc(Cl)s4)nc31)[C@H](O)[C@@H]2O
EC50 [1]: > 10000 nM | Activity [5]: 426% | Activity [6]: inactive | Activity [7]: 461% | EC50 [7]: 294 nM | Ki (Adenosine receptor A3 [8]): 5.78 nM | IC50 [9]: 7900 nM | IC50 [10]: 1140 nM | Activity [11]: inactive | EC50 [11]: > 10000 nM | inhibition [12]: inactive | Activity [14]: 347% | EC50 [14]: 535 nM | Ki (Adenosine receptor A3 [17]): 2810 nM | Activity [15]: 302% | EC50 [15]: 980 nM

CNc1nc(C#Cc2ccc(Cl)s2)nc2c1ncn2[C@H]1[C@H](O)[C@H](O)[C@]2(C(=O)NCCN)C[C@H]12
EC50 [16]: > 1000 nM | Activity [5]: 136% | Ki (Adenosine receptor A3 [8]): 156 nM | inhibition [12]: inactive | inhibition [13]: 0%
